ANO1 block: TMEM16A chloride channel inhibitors, primary screen, cell-based, HTS | Anoctamin-1 (Mus musculus), Q8BHY3 | HEK293 TMEM16A/YFP iodide influx fluorescence, ionomycin | normalized B-score (activity score, 25-100; higher = stronger inhibition) at 10 µM | 1.2% of 310,000 active;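 active means ratio plate-corrected score three or more library SD toward inhibition, starting fluorescence score within five deviations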;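 further: score derived from kinetic fluorescence span divided by baseline fluorescence per well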
IMP-1 inh: IMP-1 metallo-beta-lactamase inhibitors, primary screen, biochemical, epi-absorbance readout, Pseudomonas aeruginosa enzyme; 0.45% of 290,000 active; metallo-beta-lactamase IMP-1 (Pseudomonas aeruginosa); AID 1556, 2009; purified IMP-1, nitrocefin hydrolysis, epi-absorbance fluorescence; inhibition, % at 5.6 µM;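 active means inhibition above the mean plus 3 SD of all compounds in the same screening run, cut at about 4.5% in these data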;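 further: 0% = IMP-1 with DMSO and 100% = DMSO wells lacking enzyme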
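System: Purified recombinant IMP-1 metallo-beta-lactamase enzyme | Measured by: Fluorescence quenching readout, ex 480/em 530 nm | Replication: Singlicate | Incubation: 15 min preincubation plus 25 min reaction at 25 °C | Evaluation: Percent inhibition from optical density relative to buffer-blank wells | Benchmarks: DMSO with and without IMP-1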
CHT allo act: CHT positive allosteric modulators, primary screen, cell-based, membrane potential dye, choline EC20; CHT-expressing cells; hits give high values; LV-AA mutant CHT in HEK293 cells; B-score at 10 µM; 0.49% of 310,000 active;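 active means initial fluorescence not abnormally high and integrated response B-score, plate-corrected, over 3 SD above library mean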
Target sequence (Q9GZV3 whole entry, looked up): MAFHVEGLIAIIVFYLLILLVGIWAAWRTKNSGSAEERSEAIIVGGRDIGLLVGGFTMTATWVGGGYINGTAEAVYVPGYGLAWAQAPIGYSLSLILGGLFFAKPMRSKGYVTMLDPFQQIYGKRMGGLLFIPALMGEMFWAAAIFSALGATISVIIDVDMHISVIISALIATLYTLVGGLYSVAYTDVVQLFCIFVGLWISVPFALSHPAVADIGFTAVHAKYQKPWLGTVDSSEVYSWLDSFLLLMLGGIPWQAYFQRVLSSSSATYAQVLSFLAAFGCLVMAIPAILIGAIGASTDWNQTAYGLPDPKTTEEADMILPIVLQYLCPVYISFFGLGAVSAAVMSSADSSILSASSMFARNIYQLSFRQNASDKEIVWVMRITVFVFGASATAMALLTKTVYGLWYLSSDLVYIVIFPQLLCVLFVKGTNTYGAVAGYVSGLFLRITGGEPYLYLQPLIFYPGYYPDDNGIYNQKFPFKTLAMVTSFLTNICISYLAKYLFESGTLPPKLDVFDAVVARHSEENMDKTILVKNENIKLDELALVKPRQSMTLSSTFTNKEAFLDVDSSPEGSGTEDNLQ
CHT inh: inhibitors of human choline transporter CHT. CHT-expressing cells, membrane potential dye, choline response; hits give low values. B-score at 10 µM. 0.86% of 310,000 active;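 active means B-score over 3 SD under the library average, and starting fluorescence ratio not unusually high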;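 further: choline stimulus applied at its EC90 after an EC20 pre-addition; B-score computed on integrated fluorescence ratio after choline addition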
TMEM16A act: TMEM16A chloride channel activators or potentiators, primary screen, cell-based, HTS. AID 623877, 2012. Anoctamin-1 (Mus musculus), Q8BHY3. 0.3% of 340,000 active. B-score at 10 µM. HEK293 TMEM16A/YFP-H148Q/I152L, iodide quench fluorescence; hits give low values;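 active means fluorescence-ratio B-score plate-corrected deviation score at least 3 library SD below zero, with starting fluorescence score within 5 deviations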;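 further: channel opened by trigger with iodide after compound preincubation; score built on the fluorescence ratio of max minus min over baseline; more negative score means more quench and so TMEM16A activation or potentiation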
VIM-2 inhibitor: VIM-2 metallo-beta-lactamase inhibitors, primary screen, biochemical, epi-absorbance readout, Pseudomonas aeruginosa enzyme; inhibition, % at 5.6 µM; 0.89% of 290,000 active; purified VIM-2, nitrocefin hydrolysis, epi-absorbance fluorescence; AID 1527, 2009;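 active means inhibition above the mean of all tested compounds plus 3 SD, cutoff set per screening run, cut at about 7.5% in these data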;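 further: red hydrolysis product quenches plate fluorescence so inhibitors raise well fluorescence; 0% = enzyme with DMSO and 100% = DMSO without enzyme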
TMEM16A reconf: TMEM16A chloride channel inhibitors, confirmation, cell-based, re-confirmation; inhibition, % at 10 µM; HEK293 TMEM16A/YFP-H148Q, iodide quench fluorescence; ionomycin added to raise cell calcium; 39% of 2,300 active; shares compounds with ANO1 block;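 active means mean duplicate percent inhibition, scaled so buffer wells are 0 and the reference blocker 100, over three buffer SD above buffer mean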
HEK293 Ca mobil: calcium mobilization in TMEM16A/YFP HEK293 cells, confirmation, counter-screen for TMEM16A inhibitor project; shares compounds with ANO1 block; Fluo4 calcium mobilization; calcium response (% of ionomycin), % at 10 µM; 2% of 2,300 active; AID 652231, 2013;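 active means duplicate-averaged calcium signal over 20% of the ionomycin maximum, relative to buffer baseline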;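 further: each well's signal is peak minus trough fluorescence divided by its pre-addition baseline; 0% = buffer wells and 100% = ionomycin wells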
Parental YFP cnt: iodide YFP quench changes in parental YFP-HEK293, counter-screen for TMEM16A inhibitor project, cell-based | shares compounds with ANO1 block | ionomycin | YFP ratio F(max-min)/F0 at 10 µM | 2,300 tested, under 10 active;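 active means yellow fluorescent protein signal ratio exceeding the buffer control mean by over 5 SD of those controls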;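 further: ratio is mean of duplicate wells from kinetic YFP trace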
ClC-1 rat inh: ClC-1 chloride channel inhibition, selectivity assay for TMEM16A inhibitor project, cell-based, voltage-dependent ClC-1; AID 652236, 2013; CHO ClC-1-YFP, iodide influx fluorescence quench; iodide control reads 0, buffer control 100; shares compounds with ANO1 block; 2,300 tested, under 10 active; ratio percent, % at 10 µM;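 active means duplicate-mean ratio percent above the mean of iodide-only control wells, which defines zero, plus 5 of their SD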;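 further: higher percent means stronger block of ClC-1 iodide influx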
* marks the source's active call; other numbers are inactive results. Shown are actives, neighbours in structure and some others; about 3.4% of the full set was active somewhere.

`O=C(NCc1ccco1)c1ccccc1NS(=O)(=O)c1ccc(Br)s1` gave ANO1 block 100*, IMP-1 inh -2, CHT allo act inactive, CHT inh inactive, TMEM16A act inactive, VIM-2 inhibitor -3, TMEM16A reconf inactive, HEK293 Ca mobil inactive, Parental YFP cnt -0.82 and ClC-1 rat inh -22.
Screening CCOc1ccc(NC(=O)OCCN2CCN(CCc3ccccc3)C(C)C2)cc1 (configuration not stated) returned TMEM16A act inactive.
`O=C(N/N=C/c1sc(N2CCOCC2)nc1-c1ccccc1)c1cccc(S(=O)(=O)N2CCOCC2)c1` gave ANO1 block inactive, IMP-1 inh -1, CHT allo act inactive, CHT inh inactive, TMEM16A act inactive, VIM-2 inhibitor -1, TMEM16A reconf inactive, HEK293 Ca mobil inactive, Parental YFP cnt -0.89 and ClC-1 rat inh 1.
CCC(Sc1ccc2nnc(-c3ccc(OC)c(OC)c3)n2n1)C(=O)O (configuration not stated) was read as ANO1 block 100*, IMP-1 inh 0, CHT allo act inactive, CHT inh inactive, TMEM16A act inactive, VIM-2 inhibitor 2, TMEM16A reconf inactive, HEK293 Ca mobil inactive, Parental YFP cnt -0.79 and ClC-1 rat inh -6.
CN1/C(=C\C(=O)COc2ccc3c(c2)OCO3)C(C)(C)c2ccccc21 was read as ANO1 block inactive, IMP-1 inh 0, CHT allo act inactive, CHT inh inactive, TMEM16A act inactive, VIM-2 inhibitor 2, TMEM16A reconf inactive, HEK293 Ca mobil inactive, Parental YFP cnt -0.73 and ClC-1 rat inh 4.
`COc1ccc(-c2ccc(-c3nnc(Cc4ccc(OC)c(OC)c4)o3)cc2)cc1` gave ANO1 block 25*, IMP-1 inh -2, CHT allo act inactive, CHT inh inactive, TMEM16A act inactive, VIM-2 inhibitor -2, TMEM16A reconf inactive, HEK293 Ca mobil inactive, Parental YFP cnt -1.3 and ClC-1 rat inh -2.
`N#Cc1c(-c2ccccc2)nc(SCc2ccc(Cl)cc2)[nH]c1=O` gave ANO1 block 100*, IMP-1 inh -4, CHT allo act inactive, CHT inh inactive, TMEM16A act inactive, VIM-2 inhibitor -4, TMEM16A reconf inactive, HEK293 Ca mobil inactive, Parental YFP cnt -1.2 and ClC-1 rat inh -18.
Screening CN(C=O)c1ccc(CSc2ccccc2)cc1 returned TMEM16A act inactive.
`CN(CC(CC(=O)Nc1nncs1)c1ccccc1)S(=O)(=O)c1ccc(Br)cc1` (configuration not stated) gave ANO1 block 100*, IMP-1 inh -4, CHT allo act inactive, CHT inh inactive, TMEM16A act inactive, VIM-2 inhibitor -4, TMEM16A reconf inactive, HEK293 Ca mobil inactive, Parental YFP cnt -0.96 and ClC-1 rat inh -12.
`CCN(CC)S(=O)(=O)c1cccc(C(=O)OCC(=O)c2ccc3c(c2)OCCO3)c1` gave ANO1 block 25*, IMP-1 inh -1, CHT allo act inactive, CHT inh inactive, TMEM16A act inactive, VIM-2 inhibitor -2, TMEM16A reconf 16%*, HEK293 Ca mobil inactive, Parental YFP cnt -0.53 and ClC-1 rat inh -7.
COc1nc(N(C)C)nc(N(C#N)S(=O)(=O)c2ccc(C)cc2)n1 was read as ANO1 block inactive, IMP-1 inh 0, CHT allo act inactive, CHT inh inactive, TMEM16A act inactive and VIM-2 inhibitor 1.
For COCC(C)n1c(C)cc(C(=O)COC(=O)c2oc3ccccc3c2C)c1C (configuration not stated) the results were ANO1 block 100*, IMP-1 inh -1, CHT allo act inactive, CHT inh inactive, TMEM16A act inactive, VIM-2 inhibitor -1, TMEM16A reconf 26%*, HEK293 Ca mobil inactive, Parental YFP cnt -0.89 and ClC-1 rat inh -13.
